The subject of experiment [1] is SHP2/E76K-expressing hematopoietic progenitors. The class given is cell-based. Conditions: 2 µM for 24 hours, GM-CSF 1 ng/mL, [3H] thymidine. The essentials:
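Transduced, EGFP-sorted bone marrow low-density mononuclear cells (empty vector, wild-type SHP2 or SHP2/E76K) were serum- and growth factor-starved for 6 h. They were then cultured in complete medium with GM-CSF 1 ng/mL, with DMSO or 2 µM test compound, for 24 h. Cells were pulsed with [3H]thymidine to measure proliferation. Two independent experiments, cultures in triplicate.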

The next experiment addresses T1, Cdc14A (Homo sapiens, UniProt Q9UNH5).
T1 sequence (Q9UNH5 1-594): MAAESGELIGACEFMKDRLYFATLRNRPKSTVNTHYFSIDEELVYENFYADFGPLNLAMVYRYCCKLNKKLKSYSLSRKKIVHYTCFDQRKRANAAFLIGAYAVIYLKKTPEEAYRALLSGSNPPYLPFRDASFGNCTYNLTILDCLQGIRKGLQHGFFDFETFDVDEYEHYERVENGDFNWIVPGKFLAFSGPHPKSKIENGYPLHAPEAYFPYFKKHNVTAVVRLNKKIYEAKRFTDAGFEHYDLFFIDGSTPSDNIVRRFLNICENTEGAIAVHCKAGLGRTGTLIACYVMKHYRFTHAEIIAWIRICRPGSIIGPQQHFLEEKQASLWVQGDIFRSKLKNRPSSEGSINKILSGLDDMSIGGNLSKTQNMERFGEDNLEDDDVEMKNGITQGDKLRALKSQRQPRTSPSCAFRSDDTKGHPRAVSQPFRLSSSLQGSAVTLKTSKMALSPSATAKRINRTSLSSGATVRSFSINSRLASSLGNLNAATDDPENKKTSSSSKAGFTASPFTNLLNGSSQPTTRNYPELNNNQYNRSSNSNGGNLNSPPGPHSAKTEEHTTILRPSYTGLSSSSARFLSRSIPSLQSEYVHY
Briefly: PTP-catalyzed pNPP hydrolysis, Cdc14A. The class given is biochemical. In short, it runs like this:
(§1)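 pNPP hydrolysis was run at 25 °C in 50 mM 3,3-dimethylglutarate, pH 7.0, 1 mM EDTA, ionic strength 0.15 M (NaCl). pNPP was fixed at each enzyme's experimentally determined Km, and reactions were started with enzyme. They were quenched with NaOH and corrected with no-enzyme controls. p-Nitrophenol was read at 405 nm. IC50 was fitted from AI/A0 = IC50/(IC50+[I]).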

Experiment [2] deals with transduced bone marrow LDMNCs (MIEG3, wild-type SHP2, SHP2/E76K). Nature of the experiment: Methylcellulose colony assay, GM-CSF-stimulated monocytic differentiation. The class given is cell-based. Conditions: 2 µM, GM-CSF 1 ng/mL, 7 days, all cell types. In short, it runs like this:
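Transduced, EGFP-sorted bone marrow low-density mononuclear cells were plated at 8000 cells/mL in 0.9% methylcellulose medium (IMDM, 2 mM glutamine, 80 µM β-mercaptoethanol, 30% FBS) with GM-CSF 1 ng/mL, ± 2 µM test compound. Cultures were kept at 37 °C, 5% CO2 for 7 days. Total colonies and CFU-GM vs CFU-M morphology were scored by light microscopy; n=2.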

The target in the next experiment is T2, Lyp (Homo sapiens, UniProt Q9Y2R2).
T2 sequence (Q9Y2R2 1-807): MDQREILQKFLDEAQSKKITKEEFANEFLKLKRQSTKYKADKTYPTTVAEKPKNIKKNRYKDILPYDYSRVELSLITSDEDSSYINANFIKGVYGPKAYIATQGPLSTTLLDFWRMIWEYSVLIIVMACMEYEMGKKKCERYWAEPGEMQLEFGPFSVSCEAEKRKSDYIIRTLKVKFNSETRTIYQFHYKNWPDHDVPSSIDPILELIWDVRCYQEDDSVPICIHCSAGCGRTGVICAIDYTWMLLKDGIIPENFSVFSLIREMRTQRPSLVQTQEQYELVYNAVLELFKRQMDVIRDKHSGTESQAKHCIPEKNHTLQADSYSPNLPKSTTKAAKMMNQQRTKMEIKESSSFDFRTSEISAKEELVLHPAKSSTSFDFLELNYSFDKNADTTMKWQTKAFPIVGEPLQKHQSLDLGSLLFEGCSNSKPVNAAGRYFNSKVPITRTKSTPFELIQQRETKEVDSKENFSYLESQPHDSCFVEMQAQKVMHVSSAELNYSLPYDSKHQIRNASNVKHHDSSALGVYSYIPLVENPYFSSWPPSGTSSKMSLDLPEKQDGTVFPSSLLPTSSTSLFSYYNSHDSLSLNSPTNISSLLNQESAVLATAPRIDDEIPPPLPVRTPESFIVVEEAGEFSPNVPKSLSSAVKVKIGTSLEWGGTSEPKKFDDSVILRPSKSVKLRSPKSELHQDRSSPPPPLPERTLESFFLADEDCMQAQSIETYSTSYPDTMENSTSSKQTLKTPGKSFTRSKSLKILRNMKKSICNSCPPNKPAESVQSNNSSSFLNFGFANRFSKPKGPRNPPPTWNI
Nature of the experiment: PTP-catalyzed pNPP hydrolysis, Lyp. Format: biochemical. The essentials:
as §1

For another experiment, the system named is Jurkat T cells. Nature of the experiment: TCR-mediated tyrosine phosphorylation in Jurkat T cells. Format: cell-based. The settings on record: 2 h pretreatment (2 µM; TTN 2–4 µM), 10 µg/mL anti-CD3.
For a further experiment, the target named is T3, PTP1B (Homo sapiens, UniProt P18031).
T3 sequence (P18031 1-435): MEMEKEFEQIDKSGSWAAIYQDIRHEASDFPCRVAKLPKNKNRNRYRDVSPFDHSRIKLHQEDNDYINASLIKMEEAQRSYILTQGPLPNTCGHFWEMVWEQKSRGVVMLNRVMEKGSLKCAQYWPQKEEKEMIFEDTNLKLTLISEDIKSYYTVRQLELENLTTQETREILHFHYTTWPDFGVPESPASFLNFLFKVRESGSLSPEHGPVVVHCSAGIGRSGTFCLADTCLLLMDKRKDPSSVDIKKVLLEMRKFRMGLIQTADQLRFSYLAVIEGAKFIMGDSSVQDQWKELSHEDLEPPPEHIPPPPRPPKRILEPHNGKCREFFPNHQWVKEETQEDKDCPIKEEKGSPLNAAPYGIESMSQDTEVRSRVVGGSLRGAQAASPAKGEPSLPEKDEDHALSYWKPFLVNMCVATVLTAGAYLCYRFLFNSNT
Briefly: PTP-catalyzed pNPP hydrolysis, PTP1B. Format: biochemical. The essentials:
as §1

The target of the next experiment is T4, HePTP (Homo sapiens, UniProt P35236).
T4 sequence (P35236 1-360): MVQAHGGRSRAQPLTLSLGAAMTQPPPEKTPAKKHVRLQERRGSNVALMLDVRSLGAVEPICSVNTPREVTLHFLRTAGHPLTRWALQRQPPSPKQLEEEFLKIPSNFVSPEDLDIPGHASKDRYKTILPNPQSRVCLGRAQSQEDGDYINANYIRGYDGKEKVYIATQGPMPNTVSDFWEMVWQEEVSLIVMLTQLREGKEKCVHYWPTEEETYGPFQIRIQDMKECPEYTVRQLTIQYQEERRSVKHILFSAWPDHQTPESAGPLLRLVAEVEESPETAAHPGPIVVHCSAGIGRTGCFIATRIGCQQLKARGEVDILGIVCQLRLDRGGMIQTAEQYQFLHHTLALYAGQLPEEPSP
Nature of the experiment: PTP-catalyzed pNPP hydrolysis, HePTP. The class given is biochemical. The essentials:
as §1

With `C=C/C(=C/C(=O)C[C@H](C)C[C@@H](C)CC[C@H](O)[C@H](C)C(=O)C[C@@H](O)[C@H](C)[C@@H](C)OC(=O)C[C@@H](O)C1=C(C)C(=O)OC1=O)CC` [TTN, tautomycetin], the “effect on proliferation of SHP2/E76K-expressing progenitors” value in experiment [1] is given as “effectively reduced”. The IC50 was > 50 µM on Cdc14A, 20 ± 2 µM against Lyp, 41.2 ± 4.4 µM against PTP1B and > 50 µM against HePTP. For the same compound, the “effect on development of CFU-M” value in experiment [2] is reported as “reduced in all cells types”. Moreover, the “effect on TCR-mediated tyrosine phosphorylation” value with Jurkat T cells is recorded as “efficiently attenuated”.

These data come from publication PMC3034256 (Chemistry & biology, 2011).
